The values that follow come from ChEMBL document CHEMBL4177600, “Identification of novel PI3K inhibitors through a scaffold hopping strategy” (Bioorg Med Chem Lett, 2017).

In brackets after ≈: the same amount, converted by molar mass.

The nature of data set [1]: Kinetic solubility of the compound in phosphate buffered saline at pH 7.4 at 1 to 2 mg measured after 24 hrs by HPLC analysis. The data set is classed as physicochemical. Particulars: read-out: Kinetic_solubility. The gist of the method: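 Solid compound (1–2 mg) in 1 mL PBS, pH 7.4, inverted in test tubes for 24 h. Samples centrifuged, supernatant analysed by HPLC with diode-array detection, with peak area compared to a standard of known concentration. LC-MS/MS used when UV signal was too low or the chromophore poor. Reported in µM.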

The nature of data set [2]: Stability in human liver microsomes assessed as parent compound remaining at 0.5 uM after 30 mins by LC-MS/MS analysis. The data set is classed as ADME, microsome. The following applies: read-out: Stability. The gist of the method:
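Single time-point stability assay: 0.5 µM compound, 0.5 mg/ml human or mouse liver microsomes in 0.1 M potassium phosphate pH 7.4, with NADPH-regenerating system, 30 min at 37 °C with shaking. Reaction quenched with acetonitrile/0.1% formic acid and centrifuged; supernatant analysed by LC-MS/MS. Reported as percent remaining; duplicates.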
(In general: Microsomes from liver hold many membrane-bound enzymes, among them those of drug oxidation.)

Data set [3] has as its target Dual specificity mitogen-activated protein kinase kinase 1 (Homo sapiens) (UniProt Q02750). In words: Inhibition of wild-type human MEK1 (M1 to V393 residues) expressed in Sf9 insect cells at 1 uM using ERK2-K54R as substrate by filter binding method relative to control. The gist of the method:
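Single-point screen at 1 µM in a 24-kinase panel run externally; each value is the average of two independent data points. The detailed assay conditions are given only on the provider's site.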

Data set [4] addresses Vascular endothelial growth factor receptor 2 (Homo sapiens) (UniProt P35968). In words: Inhibition of recombinant human N-terminal GST-tagged VEGFR2 (D807 to V1356 residues) expressed in Sf9 insect cells at 1 uM using Poly(Glu:Tyr)4:1 as substrate by filter binding method relative to control. An outline of the steps:
(§1)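 Kinase panel of 24 enzymes, each tested at 1 µM; percent inhibition reported as the average of two independent data points.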

For data set [5], the target named is T1, Inhibitor of nuclear factor kappa-B kinase subunit beta (Homo sapiens) (UniProt O14920).
T1 sequence (whole entry): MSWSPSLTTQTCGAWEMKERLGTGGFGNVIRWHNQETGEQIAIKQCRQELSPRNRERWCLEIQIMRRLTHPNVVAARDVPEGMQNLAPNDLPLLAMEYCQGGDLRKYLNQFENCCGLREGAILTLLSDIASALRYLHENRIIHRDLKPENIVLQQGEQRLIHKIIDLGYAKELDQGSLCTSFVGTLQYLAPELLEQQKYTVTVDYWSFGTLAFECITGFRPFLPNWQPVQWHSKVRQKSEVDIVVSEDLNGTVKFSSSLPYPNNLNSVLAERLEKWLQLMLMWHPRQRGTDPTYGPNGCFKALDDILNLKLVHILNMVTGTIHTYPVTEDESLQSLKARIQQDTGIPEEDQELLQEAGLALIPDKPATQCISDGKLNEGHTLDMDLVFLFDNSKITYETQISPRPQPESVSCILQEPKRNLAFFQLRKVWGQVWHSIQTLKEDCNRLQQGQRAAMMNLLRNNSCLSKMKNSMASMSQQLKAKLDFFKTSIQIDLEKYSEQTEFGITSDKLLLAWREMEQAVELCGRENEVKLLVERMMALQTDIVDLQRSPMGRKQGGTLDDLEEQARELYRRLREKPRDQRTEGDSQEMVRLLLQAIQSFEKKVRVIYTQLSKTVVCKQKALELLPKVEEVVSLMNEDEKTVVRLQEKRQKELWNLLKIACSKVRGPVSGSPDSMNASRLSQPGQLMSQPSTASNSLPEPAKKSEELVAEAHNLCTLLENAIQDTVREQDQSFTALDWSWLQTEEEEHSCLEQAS
Briefly: Inhibition of recombinant human N-terminal GST/His6-tagged IKKbeta (M1 to S756 residues) expressed in baculovirus infected Sf9 cells at 1 uM using IKBa derived peptide as substrate by filter binding method relative to control. An outline of the steps: as §1

For data set [6], the target named is Mast/stem cell growth factor receptor Kit (Homo sapiens) (UniProt P10721). Briefly: Inhibition of recombinant human N-terminal GST/His6-tagged KIT (T544 to V976 residues) expressed in Sf9 insect cells at 1 uM using TRK-C-derived peptide as substrate by filter binding method relative to control. The gist of the method:
as §1

A short description of data set [7]: Half-life in BALB-C mouse at 9 mg/kg, po by LC-MS/MS analysis. Format: ADME, organism-based. Particulars: in vivo. An outline of the steps:
(§2)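 BALB-C mice dosed IV (10% NMP/50% PEG300/40% saline) or PO (10% NMP/90% PEG300). Plasma sampled at 6 (IV) or 8 (PO) time points; compound measured by LC/MS/MS. Parameters from bicompartmental model fit; each value is the mean of 3 independent samples.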

For data set [8], the system named is Mus musculus. In words: Time at which plasma concentration stays above cellular EC50 for inhibition of AKT phosphorylation in BALB-C mouse at 9 mg/kg, po measured up to 8 hrs by LC-MS/MS analysis. Particulars: in vivo.
Another data set concerns U2OS. In words: Inhibition of AKT phosphorylation in human U2OS cells.
For data set [9], the target named is Serine/threonine-protein kinase mTOR (Homo sapiens, UniProt P42345). Briefly: Inhibition of recombinant human GST-tagged mTOR catalytic domain (1360 to 2549 residues) expressed in baculovirus expression system by AlexaFluor647-labeled kinase tracer 314 based LanthaScreen assay. For orientation: Time-resolved FRET reads energy transfer from a long-lived donor to a nearby acceptor.

A short description of data set [10]: Clearance in BALB-C mouse at 3 mg/kg, iv by LC-MS/MS analysis. The data set is classed as ADME, organism-based. Particulars: in vivo. The gist of the method: (§3)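 Mice (BALB-C) given IV dose in 10% NMP/50% PEG300/40% saline; plasma sampled at 6 times, levels by LC/MS/MS.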
Data set [11] is described as follows: Cmax in BALB-C mouse at 5 mg/kg, po by LC-MS/MS analysis. Format: ADME, organism-based. The arrangement: dose 5 mg/kg, route oral. Particulars: in vivo. The gist of the method:
as §2

Data set [12] in a line: Volume of distribution in BALB-C mouse at 5 mg/kg, iv by LC-MS/MS analysis. The data set is classed as ADME, organism-based. Particulars: in vivo. The gist of the method: (§4)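 BALB-C mice dosed IV in 10% NMP/50% PEG300/40% saline or PO in 10% NMP/90% PEG300. Plasma sampled at 6 (IV) or 8 (PO) time points and quantified by LC/MS/MS. Parameters come from a bicompartmental model fit; values are means of 3 independent samples. Plasma levels were compared with AKT-P EC50 from U2OS cells converted to ng/ml.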

The test system of data set [13] is Mus musculus. Briefly: Clearance in BALB-C mouse at 5 mg/kg, iv by LC-MS/MS analysis relative to hepatic blood flow. The data set is classed as ADME, organism-based. The following applies: in vivo.
Data set [14] in a line: Tmax in BALB-C mouse at 5 mg/kg, po by LC-MS/MS analysis. The data set is classed as ADME, organism-based. Particulars: in vivo. An outline of the steps:
as §4

Data set [15] is described as follows: Half-life in BALB-C mouse at 5 mg/kg, iv by LC-MS/MS analysis. The data set is classed as ADME, organism-based. Particulars: in vivo. An outline of the steps: as §2
Data set [16] can be described thus: AUC (infinity) in BALB-C mouse at 5 mg/kg, iv by LC-MS/MS analysis. The following applies: in vivo. The data set is classed as ADME, organism-based. The arrangement: dose 5 mg/kg, time infinity, route intravenous. The gist of the method:
as §2

The nature of data set [17]: Clearance in BALB-C mouse at 5 mg/kg, iv by LC-MS/MS analysis. The data set is classed as ADME, organism-based. The following applies: in vivo. The gist of the method: as §3
Data set [18] in a line: Half-life in BALB-C mouse at 10 mg/kg, po by LC-MS/MS analysis. The data set is classed as ADME, organism-based. The following applies: in vivo. An outline of the steps: as §2
The nature of data set [19]: Tmax in BALB-C mouse at 10 mg/kg, po by LC-MS/MS analysis. The data set is classed as ADME, organism-based. The following applies: in vivo. The gist of the method: as §4

Chain of Dual specificity mitogen-activated protein kinase kinase 1 (Homo sapiens) (Q02750 whole entry, the tested form may be a part): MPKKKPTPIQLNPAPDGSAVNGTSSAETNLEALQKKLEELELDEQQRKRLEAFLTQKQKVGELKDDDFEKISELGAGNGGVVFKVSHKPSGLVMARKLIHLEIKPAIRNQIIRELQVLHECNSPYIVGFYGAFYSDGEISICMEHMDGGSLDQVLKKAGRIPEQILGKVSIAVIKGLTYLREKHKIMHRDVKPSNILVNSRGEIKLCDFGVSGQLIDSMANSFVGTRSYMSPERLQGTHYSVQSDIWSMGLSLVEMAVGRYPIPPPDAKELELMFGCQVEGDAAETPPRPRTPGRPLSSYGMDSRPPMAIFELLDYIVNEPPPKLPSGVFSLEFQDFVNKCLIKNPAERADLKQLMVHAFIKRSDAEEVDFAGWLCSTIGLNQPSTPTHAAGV
Chain of Vascular endothelial growth factor receptor 2 (Homo sapiens) (P35968 whole entry, the tested form may be a part): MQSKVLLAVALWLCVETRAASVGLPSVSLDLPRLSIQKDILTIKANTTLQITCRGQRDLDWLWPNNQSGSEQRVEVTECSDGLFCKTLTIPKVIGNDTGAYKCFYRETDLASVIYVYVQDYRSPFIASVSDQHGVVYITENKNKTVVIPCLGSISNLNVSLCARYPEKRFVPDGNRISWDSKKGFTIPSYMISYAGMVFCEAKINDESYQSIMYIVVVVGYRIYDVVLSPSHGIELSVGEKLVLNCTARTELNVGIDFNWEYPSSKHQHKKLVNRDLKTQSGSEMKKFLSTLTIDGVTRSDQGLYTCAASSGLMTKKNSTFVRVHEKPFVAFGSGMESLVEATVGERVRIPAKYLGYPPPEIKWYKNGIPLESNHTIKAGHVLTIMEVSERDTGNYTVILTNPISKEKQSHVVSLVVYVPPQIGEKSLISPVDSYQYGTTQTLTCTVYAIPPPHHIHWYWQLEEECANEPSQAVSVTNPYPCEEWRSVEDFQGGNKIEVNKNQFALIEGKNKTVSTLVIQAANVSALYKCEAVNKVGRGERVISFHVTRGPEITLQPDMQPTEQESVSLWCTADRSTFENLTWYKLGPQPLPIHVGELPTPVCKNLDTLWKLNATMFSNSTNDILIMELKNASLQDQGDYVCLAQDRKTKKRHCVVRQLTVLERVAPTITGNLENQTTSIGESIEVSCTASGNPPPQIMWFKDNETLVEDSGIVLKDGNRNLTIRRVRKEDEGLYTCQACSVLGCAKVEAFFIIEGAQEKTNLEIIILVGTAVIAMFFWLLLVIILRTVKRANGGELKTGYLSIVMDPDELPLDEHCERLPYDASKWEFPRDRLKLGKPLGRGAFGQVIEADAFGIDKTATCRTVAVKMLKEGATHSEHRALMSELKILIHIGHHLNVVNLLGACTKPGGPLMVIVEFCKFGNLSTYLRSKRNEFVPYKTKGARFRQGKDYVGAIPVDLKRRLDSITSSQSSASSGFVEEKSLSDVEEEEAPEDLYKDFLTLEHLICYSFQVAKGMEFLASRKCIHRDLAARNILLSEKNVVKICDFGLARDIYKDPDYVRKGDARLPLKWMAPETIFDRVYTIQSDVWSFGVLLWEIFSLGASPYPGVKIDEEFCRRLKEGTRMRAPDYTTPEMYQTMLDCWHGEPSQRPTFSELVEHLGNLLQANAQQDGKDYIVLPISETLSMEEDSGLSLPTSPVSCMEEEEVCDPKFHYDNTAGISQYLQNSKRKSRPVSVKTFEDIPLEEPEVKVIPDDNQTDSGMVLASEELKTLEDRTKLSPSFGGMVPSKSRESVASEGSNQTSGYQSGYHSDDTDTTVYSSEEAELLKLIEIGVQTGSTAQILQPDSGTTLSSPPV
Chain of Mast/stem cell growth factor receptor Kit (Homo sapiens) (P10721 whole entry, the tested form may be a part): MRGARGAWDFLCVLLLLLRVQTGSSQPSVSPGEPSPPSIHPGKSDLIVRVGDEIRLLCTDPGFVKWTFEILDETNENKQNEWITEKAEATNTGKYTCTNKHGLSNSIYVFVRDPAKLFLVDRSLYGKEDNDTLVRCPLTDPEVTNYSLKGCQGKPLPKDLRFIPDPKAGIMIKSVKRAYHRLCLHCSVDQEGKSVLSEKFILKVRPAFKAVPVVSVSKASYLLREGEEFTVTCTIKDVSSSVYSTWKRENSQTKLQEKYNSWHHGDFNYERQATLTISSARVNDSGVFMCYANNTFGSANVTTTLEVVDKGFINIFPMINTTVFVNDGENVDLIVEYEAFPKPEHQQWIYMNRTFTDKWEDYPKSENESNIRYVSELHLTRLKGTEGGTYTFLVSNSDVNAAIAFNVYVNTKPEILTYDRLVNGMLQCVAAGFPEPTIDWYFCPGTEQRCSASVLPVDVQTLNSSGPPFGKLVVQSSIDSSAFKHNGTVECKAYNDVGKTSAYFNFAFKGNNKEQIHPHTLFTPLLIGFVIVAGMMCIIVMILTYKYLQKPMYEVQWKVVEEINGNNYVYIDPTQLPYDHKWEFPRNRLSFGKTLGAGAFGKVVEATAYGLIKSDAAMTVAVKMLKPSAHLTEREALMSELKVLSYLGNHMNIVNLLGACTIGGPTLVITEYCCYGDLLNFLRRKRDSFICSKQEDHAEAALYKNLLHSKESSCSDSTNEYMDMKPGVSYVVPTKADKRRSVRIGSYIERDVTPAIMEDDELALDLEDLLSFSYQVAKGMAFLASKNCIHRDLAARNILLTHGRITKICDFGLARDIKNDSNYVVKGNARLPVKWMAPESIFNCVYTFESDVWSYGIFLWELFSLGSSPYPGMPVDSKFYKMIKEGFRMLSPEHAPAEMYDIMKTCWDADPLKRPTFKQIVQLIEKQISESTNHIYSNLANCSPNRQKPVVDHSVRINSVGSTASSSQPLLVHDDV

For `CS(=O)(=O)N1CCN(Cc2cn3nc(-c4cnc(N)nc4)nc(N4CCOCC4)c3n2)CC1`, in data set [1], the solubility kinetic at 24 h was 10 µM (≈ 4.75 µg/mL). The remaining at 0.5 h, 0.5 µM in [2] amounted to 95%. The inhibition in data set [3], in [4], in data set [5] and in data set [6] was below 25% each time.
Turning to `CS(=O)(=O)N1CCN(Cc2cc3c(N4CCOCC4)nc(-c4cnc(N)nc4)cn3n2)CC1`, the solubility kinetic at 24 h in [1] came out at 10 µM (≈ 4.74 µg/mL). Also, the remaining at 0.5 h, 0.5 µM in [2] turned out to be 97%. Besides, the inhibition in [3], in [4], in data set [5] and in data set [6] was below 25% throughout. In addition, the half-life (commonly how long it takes for the measured level to halve) in [7] is 2.84 h. Moreover, the Time in the data set with Mus musculus [8] is above 8 h. Further, the EC50 (as a rule, the concentration giving half of the maximal effect) in the data set with U2OS was 0.01444 µg/mL (≈ 0.0305 µM). Moreover, the IC50 (commonly the point on the concentration scale where inhibition reaches its midpoint) in data set [9] is 1.7 µM. Also, the clearance – broadly, the rate of elimination divided by the concentration – in [10] was 10.8 mL/min/kg.
For `CS(=O)(=O)N1CCN(Cc2nc3c(N4CCOCC4)nc(-c4cnc(N)nc4)c(Cl)n3n2)CC1`, the solubility kinetic at 24 h in data set [1] turned out to be 100 µM (≈ 50.9 µg/mL). In data set [2], the remaining at 0.5 h, 0.5 µM amounted to 97%. In data set [11], the highest level (Cmax) was 1050 ng/mL. Further, the Vd – broadly, a proportionality between amount in the body and measured concentration, not a real space – in [12] is 1.61 L/kg. Besides, the CL with Mus musculus [13] was below 50%. Besides, the inhibition in data set [3], in data set [4], in data set [5] and in [6] was below 25% throughout. The Tmax (as a rule, the time at which the peak concentration occurs) in [14] amounted to 1 h. For the same molecule, in data set [15], the half-life was 1.81 h. In [9], the IC50 was 8.17 µM. For the same molecule, the area under the curve AUC(0-inf) (usually the area under the concentration-time curve extrapolated to infinity) in data set [16] was 7730 ng·h/mL. This molecule also showed a clearance in [17] of 10.8 mL/min/kg.
For the molecule `CS(=O)(=O)N1CCN(Cc2nc3c(N4CCOCC4)nc(-c4cnc(N)nc4)cn3n2)CC1`, the solubility kinetic at 24 h in data set [1] is 100 µM (≈ 47.5 µg/mL). In [2], the remaining at 0.5 h, 0.5 µM was 99%. Also, the Vd in [12] amounted to 2 L/kg. This molecule yielded a CL in the data set with Mus musculus [13] below 50%. Moreover, the inhibition in [3], in data set [4], in [5] and in data set [6] was below 25% throughout. Also, the half-life in data set [18] was 5.28 h; in [15] it was 0.26 h. For the same molecule, the Tmax in data set [19] was 1 h. The AUC(0-inf) in data set [16] turned out to be 2660 ng·h/mL. In data set [17], this molecule gave a clearance of 35.5 mL/min/kg.
